These results are taken from ChEMBL document CHEMBL2203028, “SAR and Lead Optimization of an HIV-1 Vif-APOBEC3G Axis Inhibitor” (ACS Med Chem Lett, 2012).

The source made the active and inactive calls. The calls are words filed in the database; no cut-off is given here.

Series [1] can be described thus: (§1) Inhibition of X4 tropic HIV-1 LAI Vif infected in H9 cells assessed as inhibition of viral replication incubated for 10 to 15 days measured on every second day by reverse transcriptase assay. The class given is cell-based, Human immunodeficiency virus 1. In short, it runs like this:
(§2)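 Cells (2 x 10⁵/well) were pretreated overnight with 1 to 50 µM compound in RPMI with 10% FBS, then infected with X4-tropic HIV-1 LAI. Cultures were kept ± compound for 10-15 days. Every second day, 1/3 of supernatant was replaced with compound-containing medium, and RT activity was measured in supernatant. RN-18 served as positive control and untreated cells as negative control. There were ≥3 repeats; IC50 was calculated.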

Series [2] has as its system Plasma. In words: Plasma protein binding in human. The class given is ADME, cell-free.
Series [3] is described as follows: Cytotoxicity against human Fa2N-4 cells upto 50 uM by luminescence ATP detection assay. The class given is cell-based.
Series [4] is described as follows: Kinetic solubility at pH 6.2 by UV spectroscopic analysis. It is filed as physicochemical. Particulars: buffer.
Series [5] can be described thus: Kinetic solubility at pH 5.0 by UV spectroscopic analysis. The class given is physicochemical. Particulars: buffer.
Series [6] in a line: (§3) Inhibition of X4-tropic HIV-1 LAI Vif infected in MT4 cells assessed as inhibition of viral replication incubated for 10 to 15 days measured on every second day by reverse transcriptase assay by reverse transcriptase assay. The class given is cell-based, Human immunodeficiency virus 1. In short, it runs like this:
as §2

The nature of series [7]: Permeability across synthetic membrane at pH 6.2 by PAMPA assay. It is filed as ADME.
Series [8] has as its system Human immunodeficiency virus 1. As to the kind of experiment: Inhibition of HIV-1 GFP tagged Vif expressed in 293FT cells co-expressing HA-tagged A3G assessed as upregulation of HA-A3G expression at 50 uM incubated for 16 hrs by immunoblotting assay. The class given is cell-based. In short, it runs like this:
(§4)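 293FT cells co-expressing HA-tagged A3G with GFP-tagged Vif or ΔVif were grown for 16 h with antagonist at 50 µM or without compound. Extracts were immunoblotted with anti-HA (A3G), anti-GFP (Vif) and anti-GAPDH antibodies. A3G and Vif levels were compared with untreated Vif-expressing cells. RN-18 served as positive control and choline chloride as a further control.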

Series [9] can be described thus: Kinetic solubility at pH 7.2 by UV spectroscopic analysis. It is filed as physicochemical. Conditions: buffer.
A short description of series [10]: Permeability across synthetic membrane at pH 7.4 by PAMPA assay. It is filed as ADME.
Series [11] deals with Human immunodeficiency virus 1. In words: Inhibition of HIV-1 GFP tagged Vif expressed in 293FT cells co-expressing HA-tagged A3G assessed as downregulation of GFP-Vif expression at 50 uM incubated for 16 hrs by immunoblotting assay. It is filed as cell-based. In short, it runs like this: as §4
Series [12] in a line: Permeability across synthetic membrane at pH 5.0 by PAMPA assay. The class given is ADME.
The subject of the next series is Liver microsomes. In words: Metabolic stability in human liver microsomes. The class given is ADME, Microsome.
Series [13] has as its system Plasma. As to the kind of experiment: Metabolic stability in human plasma. The class given is ADME, cell-free.
Series [14] can be described thus: Inhibition of X4-tropic HIV-1 LAI Vif infected in MT4 cells assessed as inhibition of viral replication incubated for 10 to 15 days measured on every other day by reverse transcriptase assay. Conditions: Human immunodeficiency virus 1, LAI.
A short description of series [15]: Inhibition of X4-tropic HIV-1 LAI Vif infected in CEM cells assessed as inhibition of viral replication incubated for 14 to 21 days measured on every other day by reverse transcriptase assay. Conditions: Human immunodeficiency virus 1, LAI, CCRF-CEM. The class given is cell-based.
For a further series, the system named is H9. Described as §1. Particulars: Human immunodeficiency virus 1. It is filed as cell-based. The gist of the method:
as §2

For the next series, the system named is MT4. The description is as §3. It is filed as cell-based. Conditions: Human immunodeficiency virus 1. In short, it runs like this:
as §2

Where [16] appears, read: Human immunodeficiency virus 1, LAI, H9, read-out: IC50.

As to `COc1ccccc1NC(=O)c1ccccc1S(=O)(=O)c1ccc(C(=O)[O-])cc1.C[N+](C)(C)CCO`, the values for the half-inhibitory concentration (IC50) in series [1] (setting [16]) and in [6] (mt4) were 10 µM and “Not Active”, respectively. In the series on Plasma [2], the PPB entry is given as “Active”. Besides, the Activity entry in [3] is given as “Non-toxic”. Besides, the Kinetic_solubility result in [4], in series [5] and in [9] was “soluble” in each case. Also, the permeability result is “impermeable” in series [7], “impermeable” in series [10] and “permeable” in series [12]. For the same compound, the “HA-A3G upregulation (active/not active)” value in series [8] was “inactive”. The “GFP-Vif downregulation activity call” value in [11] was “inactive”. For the same compound, the Stability entry in the series with Liver microsomes and in the series on Plasma [13] was “Stable” each time.
As for `COc1ccccc1NC(=O)c1ccccc1Sc1ccc([N+](=O)[O-])cc1`, the concentration for half-maximal inhibition (IC50) is 6 µM in [1] (setting [16]), greater than 100 µM in [14], “Not Active” in series [6] (mt4) and 4.5 µM in [15]. Moreover, in series [8], the “HA-A3G upregulation (active/not active)” value was “Active”. Moreover, the “GFP-Vif downregulation activity call” value in [11] is “Active”.
Consider `CS(=O)(=O)Oc1ccccc1NC(=O)c1ccccc1Sc1ccc([N+](=O)[O-])cc1`, for which the IC50 was 5.6 µM in series [1] (setting [16]) and “Not Active” in series [6] (mt4).
In the case of `COc1ccccc1NC(=O)c1ccc(C)nc1Sc1ccc([N+](=O)[O-])cc1`, the results for the IC50 in series [1] (setting [16]) and in series [6] (mt4) were 1.5 µM and “Not Active”, respectively. Further, the “HA-A3G upregulation (active/not active)” value in [8] is “Active”. Moreover, the “GFP-Vif downregulation activity call” value in series [11] is “Active”.
Turning to `COC(=O)c1ccc(Sc2ccccc2C(=O)Nc2ccccc2OC)cc1`, the inhibition result in the series with H9 and with MT4 was “inactive” throughout.
For `COc1ccccc1NC(=O)c1ccccc1Cl`, the IC50 result in [1] (h9) was “Not Active”; in [6] (Human immunodeficiency virus 1, LAI, MT4, read-out: IC50) it was greater than 50 µM. Further, the “HA-A3G upregulation (active/not active)” value in [8] was “inactive”. Moreover, the “GFP-Vif downregulation activity call” value in series [11] was “inactive”.
As for `COC(=O)c1ccc(NC(=O)c2ccccc2Sc2ccc([N+](=O)[O-])cc2)c(OC)c1`, the 50% inhibitory concentration (IC50) in series [1] (setting [16]) was 10 µM; in series [6] (mt4) it was “Not Active”.
`COc1ccccc1NC(=O)c1ccccc1Sc1ccc(C(=O)[O-])cc1.C[N+](C)(C)CCO`: the inhibition entry in the series on H9 and in the series on MT4 was “inactive” throughout. The IC50 was 1 µM in series [1] (setting [16]) and “Not Active” in series [6] (mt4).
In the case of `O=C(Nc1ccccc1I)c1ccccc1Sc1ccc([N+](=O)[O-])cc1`, the IC50 in [1] (setting [16]) is 4.3 µM; in series [6] (mt4) it was “Not Active”.
On to `COc1ccccc1NC(=O)c1ccc(Sc2ccc([N+](=O)[O-])cc2)cc1Cl`, for which the half-inhibitory concentration (IC50) was 2.5 µM in [1] (setting [16]) and “Not Active” in series [6] (mt4). In series [8], the “HA-A3G upregulation (active/not active)” value was “Active”. In addition, the “GFP-Vif downregulation activity call” value in [11] is “Active”.
With `COc1ccccc1NC(=O)c1ccccc1S(=O)(=O)c1ccc([N+](=O)[O-])cc1`, the IC50 in [1] (setting [16]) is 1.1 µM; in [6] (mt4) it was “Not Active”. The “HA-A3G upregulation (active/not active)” value in series [8] is “Active”. Besides, the “GFP-Vif downregulation activity call” value in series [11] is “Active”.
Consider `COc1ccccc1NC(=O)c1cccnc1Sc1ccc([N+](=O)[O-])cc1`, for which the IC50 in [1] (setting [16]) was 10 µM; in series [6] (mt4), “Not Active”.
